Test results: PubChem BioAssay AID624466 (The Scripps Research Institute Molecular Screening Center, 2012)
The whole screen tested about 360,000 compounds, of which about 5,400 (1.5%) were called active. The sample holds actives, similar compounds and a random draw of the others, so the mix is not that of the screen.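 The calls were made as follows: active = inhibition above a per-plate cutoff, the mean inhibition of test compounds on that plate plus 3 SD (cut at about 49% in these data); inactive = the rest.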

The compounds below were run against Trace amine-associated receptor 1 (Homo sapiens) (UniProt Q96RJ0) (assay: blockers of beta-PEA-driven TAAR1 calcium signal – Fluo-8 calcium fluorescence, CHO RD-HGA16 cells, primary screen (AID 624466;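 also: 0% = DMSO plus EC80 beta-PEA response and 100% = DMSO alone without agonist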)). Conditions: CHO RD-HGA16 TAAR1, Fluo-8 calcium fluorescence, antagonist; at 3 µM; hits give high values.
Trace amine-associated receptor 1 (Homo sapiens), sequence (Q96RJ0 whole entry, looked up): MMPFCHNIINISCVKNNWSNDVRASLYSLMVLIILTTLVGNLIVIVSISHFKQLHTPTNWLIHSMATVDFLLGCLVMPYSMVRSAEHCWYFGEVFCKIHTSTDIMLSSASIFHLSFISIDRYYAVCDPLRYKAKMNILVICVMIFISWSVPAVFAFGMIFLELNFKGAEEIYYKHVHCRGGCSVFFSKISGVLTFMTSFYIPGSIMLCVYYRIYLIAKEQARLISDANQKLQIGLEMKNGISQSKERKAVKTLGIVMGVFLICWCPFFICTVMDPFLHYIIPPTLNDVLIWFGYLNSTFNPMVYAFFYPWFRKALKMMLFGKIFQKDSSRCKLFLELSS
In short: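 Assay system: CHO-derived RD-HGA16 cells stably expressing human TAAR1 plus Gα16. Timing: 140 s kinetic read after compound, 140 s after agonist. Technique: kinetic Fluo-8 calcium fluorescence measurement. Measure: % inhibition of agonist calcium response.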

inhibition, active:
COc1ccc(NC(=O)c2oc3ccc(S(=O)(=O)N4CCOCC4)cc3c2C)cc1 57.4%
CCC(C(=O)Nc1ccc(C(C)C)cc1)c1ccccc1 (centres undefined) 83.9%
CC(Oc1ccc2ccccc2c1)C(=O)NNC(=S)NC(=O)c1ccco1 (centres undefined) 61.9%
Cc1ccc2cccc(OCCCOc3ccccc3CO)c2n1 49.6%
Cc1c(CNCCc2ccccc2)c(C(=O)O)c(C)n1-c1ccccc1 65.9%
Cc1cc(C(C)(C)C)oc1C(=O)N(CC(=O)NC1CCCC1)Cc1ccc(Cl)cc1 56.4%
CCCCCc1c(-c2ccc(OC)c(OC)c2)ncn1CCc1ccccc1OC 73.9%
O=C(Nc1ccc(-c2nnc(-c3ccccc3)o2)cc1)c1ccc(Br)o1 71%
CCN(CC)c1ccc2oc(=O)c(C)nc2c1 49.8%
Fc1ccc(Cn2nnnc2C(c2cccs2)N2CCCCCC2)cc1 (centres undefined) 50%
NC(Cc1ccccc1)c1csc(Nc2cc(Oc3ccccc3)ncn2)n1 (centres undefined) 49.7%
Cc1noc(C)c1S(=O)(=O)N(CC(=O)Nc1ccc2c(c1)OCCO2)c1ccc(C(C)C)cc1 52.7%
COc1cccc(CNc2nc(NCc3cccs3)nc3ccsc23)c1 76.6%
Cc1ccc(SCc2c(C(=O)N/N=C/c3cccnc3)nnn2-c2nonc2N)cc1 63.7%
Cc1cc(C)c([N+](=O)[O-])cc1-c1ccc(/C=N/NC(=O)c2nonc2N)o1 52%
COc1ccc(-c2cc(C(=O)N(C)Cc3ccc(OC)c(OC)c3OC)c3ccccc3n2)cc1OC 78.5%
Cc1ccccc1S(=O)(=O)N1[C@@H](c2cccc(Cl)c2)C(C(=O)O)=CC[C@H]1c1ccc(Cl)cc1 50.1%

inhibition, inactive:
CC(C)(C)n1ncc2c(=O)n(Cc3ccc(Cl)cc3)cnc21 18.1%
CCCn1nc(C(=O)Nc2ccc3nc(C)sc3c2)c2ccccc2c1=O -20.5%
COc1cc(OC)c(C(=O)NNC(=O)c2ccc(NS(=O)(=O)c3cccs3)cc2)cc1OC -17.5%
Cc1ccc(CC2CC(=O)N(c3cc(C)ccc3C)C2=O)cc1 (centres undefined) -18.2%
CCCN1C(=O)c2[nH]nc(-c3ccccc3)c2C1c1ccccc1 (centres undefined) -18.5%
CC(=O)Nc1ccc(NC(=O)C(C)OC(=O)c2ccccc2C(=O)c2ccc(Cl)c([N+](=O)[O-])c2)cc1 (centres undefined) 13.5%
O=C(NCCN1CCOCC1)Nc1cccc(Cl)c1 -1.82%
Cc1ccc2c(c1)N(CC(=O)NCCCN1CCCCC1)C(=O)c1cccnc1O2 -18.1%
COC(=O)C(C(=O)OC)c1ccccc1NS(=O)(=O)c1cccc2ccccc12 -21.2%
Cc1c(Cl)cnc(NC(=O)COC(=O)c2ccc(S(=O)(=O)NCc3ccco3)cc2)c1Cl -10.1%
CCCCCCCCN1C(=O)[C@H](CC(=O)NCc2cccc3ccccc23)C[C@@]2(C(=O)OC)CCCCC=C12 2.1%
O=C(O)Cn1cnc2c(NCc3ccccc3)ncnc21 -23.5%
CSc1ccc(S(=O)(=O)N2CCC(C(=O)NCc3ccncc3)CC2)cc1 -9.01%
NC(=O)c1ccsc1NC(=O)COC(=O)COc1ccc(C=O)cc1 24.6%
COc1cc(NC(=O)COc2ccccc2Cl)ccc1NC(=O)C(C)C -12.5%
COC(=O)c1ccc(C2NC(=O)NC(C)=C2C(=O)N(C)C)cc1 (centres undefined) -4.25%
CCn1cc(CCC(=O)NCc2ccc(F)cc2)c2ccccc21 8.18%
CC(C)N(C)C(=O)CCc1nnc(CCc2c[nH]c3ccccc23)o1 -0.9%
O=C(NC1CCCC1)C1c2ccccc2OCC(=O)N1Cc1ccccc1 (centres undefined) -5.5%
CCCOc1ccc(F)cc1-c1cc(C(=O)Nc2ccc(F)cc2)[nH]n1 15.5%
C=CCC[C@H](Cc1ccc(F)cc1)C(=O)OC[C@@H](NC(=O)[C@@H](CC=C)CC(=O)N[C@H](CO)Cc1ccccc1)C(C)(C)C 37.2%
CSc1ccc(C#N)cc1NC(=O)c1cccc(Cl)c1 -1.36%
Cc1cc(C)c(S(=O)(=O)NN=C2c3ccccc3[C@H]3Cc4csc[n+]4[C@@H]23)c(C)c1 6.84%
CCCCCn1nnnc1C1c2ccccc2C(=O)N1Cc1ccco1 (centres undefined) -12.2%
COc1ccc(-c2nc3ccccc3n2CCC(C)C)cc1OC 19.6%
O=C(c1ccc(Cl)c(S(=O)(=O)N2CCCCC2)c1)N1CCCCCC1 -4.7%
CSCCC(NC(=O)COc1ccccc1)C(=O)OCc1ccc(Cl)cc1 (centres undefined) 22.9%
COc1ccc(OC)c(CNC(=O)Cn2nc(C)c3c(C)n(-c4ccc(C)cc4)nc3c2=O)c1 -15.7%
OC(c1ccccc1)(c1ccccc1)C1CCN(CCCOc2ccccc2)CC1 19.2%
CCOC(=O)[C@]12CCCC=C1N(CCC1=CCCCC1)C(=O)[C@H](CC(=O)N1CCOCC1)C2 -9.23%
COc1ccc(CNC(=O)COC(=O)c2sccc2C)cc1OC -9.87%
CC[C@@H]1CCCCc2ccccc2[C@@H](C(=O)C[C@H](O)CC(C)=O)OC1=O 13.4%
Cn1c(=O)c2ccccc2n(CC(=O)Nc2ccc3c(c2)OCCO3)c1=O -4.86%
O=C(CN1C(=O)c2cccnc2Oc2ccc(Cl)cc21)NCCc1ccccc1 12.2%
CCOc1ccccc1CN1CCN(C2CCC2)CC1CCO (centres undefined) 6.95%
COc1ccccc1-c1cc(NC(C)=O)c2ncc(-c3ccc(F)cc3)n2c1 11%
O=C(C(=O)N1CCC(c2ccccc2)CC1)c1ccccc1 -1.49%
CCC(C)c1ccc(NC(=O)COC(=O)C2CCCC2)cc1 (centres undefined) 5.25%
COc1cccc(CC2(CO)CCN(Cc3cnc(-c4cccc(C)c4)nc3)CC2)c1 5.01%
CC(=O)C1=C(C)N(Cc2ccccc2)C(=S)NC1c1cccc(Br)c1 (centres undefined) 25.4%
Cc1ccc(S(=O)(=O)N2CCC(=O)N([C@H](COCc3ccccc3)C(C)C)CC2)cc1 1.41%
CNC(=O)c1[nH]cnc1C(=O)N[C@@H](CC(C)C)C(=O)OCc1ccccc1 23.5%
CSc1ncccc1C(=O)N1CCCC(Nc2ccc(F)c(F)c2)C1 (centres undefined) 4.84%
COc1ccc(CNC(=O)COC(=O)c2c(C)nn(-c3ccccc3)c2C)cc1OC -1.94%
CCC(c1nnnn1Cc1ccco1)N(CCc1ccccc1)Cc1cc2cccc(C)c2[nH]c1=O (centres undefined) -1.4%
COC(=O)C1=C(C)N(Cc2cccc(C(F)(F)F)c2)C(=NCc2ccccc2)NC1c1ccccc1C(F)(F)F (centres undefined) -4.18%
C[N+](C)(C)CCNC(=O)c1cc[n+](Cc2ccccc2)c(/C=N/O)c1 5.47%
COc1ccccc1C(=O)Nc1ccc(Nc2ccccc2)cc1 1.01%
COc1ccc(CCNC(=O)C(=O)NCC2OCCN2S(=O)(=O)c2ccc(F)cc2)cc1OC (centres undefined) -12%
C[C@H](O)[C@@H]1CN2CCc3ccc(-c4ccc5c(c4)OCO5)cc3[C@@H]2C[C@@H]1N(C)C(=O)C1CCCCC1 -24.1%
Cc1ccc(-c2nc3c(C)cc(Br)cn3c2Cc2ccccc2)cc1 -21.5%
Cc1ccc2nc(CN(C)C(=O)[C@@H](Cc3ccccc3)NC(=O)[C@H]3O[C@@H](n4ccc(=O)[nH]c4=O)[C@H](O)[C@@H]3O)[nH]c2c1 -7.68%
CCN(CC(=O)NC1CCS(=O)(=O)C1)S(=O)(=O)c1ccccc1 (centres undefined) -18%
Brc1ccc(-c2csc(N/N=C/c3cccnc3)n2)cc1 15.8%
Cc1cc(Cl)ccc1OCCCC(=O)NCc1ccccn1 2.84%
C[C@H]1[C@H](c2ccccc2)Oc2cc(Br)ccc2S(=O)(=O)N1Cc1cccc(F)c1 0.32%
COc1ccc(CNC(=O)C2(CC3CC(c4ccccc4)=NO3)CCN(C(=O)c3cccc(O)c3)CC2)cc1 (centres undefined) 33.5%
Cc1ccsc1C(=O)NNC(=O)COc1ccc(Br)cc1 -10.4%
CC(C)CNc1cccc2c1S(=O)(=O)N[C@H](CC(C)C)CO2 -8.78%
O=C(OCC(=O)N1CCOCC1)c1ccc2ccccc2c1 -11.6%
NC(=O)c1nsc(C(=O)N(CC(=O)NCc2ccc(F)cc2)Cc2ccco2)c1N 10.2%
COC(=O)COc1ccc(S(=O)(=O)N2CCOCC2)cc1 -11.5%
CCOc1ccccc1NC(=S)NC(=O)CCc1ccccc1 -0.27%
COC(=O)[C@]1(C)N[C@H](c2ccc(-c3ccc(Cl)c(Cl)c3)cc2)[C@@H]2C(=O)N(C)C(=O)[C@@H]21 20.9%
Cc1ccccc1-n1nnc2c(=O)oc3ccccc3c21 -7.09%
CCCCCCCCN1C(=O)[C@@H](CC(=O)NCc2ccccc2)C[C@@]2(C(=O)OC)C1=C[C@H](C(C)(C)C)O[C@@H]2C -4.61%
COCCn1c(=NC(=O)c2ccccc2[N+](=O)[O-])sc2cc(S(C)(=O)=O)ccc21 -0.74%
